Measurements from ChEMBL document CHEMBL1128366, “Hypoxia-selective agents derived from quinoxaline 1,4-di-N-oxides” (J Med Chem, 1995).

Tests used:
V79 = test: The compound was tested for potency by measuring the concentration (umolar) that gives 1% clonogenic cell survival in hypoxia; type: functional, Cricetulus griseus
Outline: (§1)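 V-79 Chinese hamster lung fibroblasts in stirred suspension (2 × 10⁴ cells/mL, EMEM + 10% FBS, 10 mM HEPES), gassed for air or hypoxia; drug in DMSO added 30 min after gassing began, two flasks per dose, 2 h exposure. Cells cloned 7 days at 37 °C, crystal violet stain, colonies >64 cells counted; survival = PE treated/PE control. Dose-response curves from ≥3 experiments.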

[1] = Hypoxia cytotoxicity ratio (dose in air / hypoxia giving 99% of cell killing); outline: as §1

| SMILES | Potency (V79) | Selectivity [1] |
| --- | --- | --- |
| N#Cc1c(N)[n+]([O-])c2cc(F)c(F)cc2[n+]1[O-] | 1 µM | < 10 |
| N#Cc1c(N)[n+]([O-])c2cc(Cl)ccc2[n+]1[O-] | 9 µM | 150 |
| N#Cc1c(N)[n+]([O-])c2cc(Cl)c(F)cc2[n+]1[O-] | 2 µM | 10 |
| N#Cc1c(N)[n+]([O-])c2cc(Cl)c(Cl)cc2[n+]1[O-] | 1 µM | 80 |
| N#Cc1c(N)[n+]([O-])c2cc(-c3ccc([N+](=O)[O-])cc3)ccc2[n+]1[O-] | 4 µM | 15 |
| COc1cc2c(cc1Cl)[n+]([O-])c(C#N)c(N)[n+]2[O-] | 10 µM | < 10 |
| N#Cc1c(N)[n+]([O-])c2cc(F)ccc2[n+]1[O-] | 15 µM | 100 |
| N#Cc1c(N)[n+]([O-])c2ccccc2[n+]1[O-] | 30 µM | 80 |
| N#Cc1c(N)[n+]([O-])c2cc(C(F)(F)F)ccc2[n+]1[O-] | 7 µM | 75 |
| N#Cc1ccc2c(c1)[n+]([O-])c(N)c(C#N)[n+]2[O-] | 11 µM | 50 |
| COc1ccc2c(c1)[n+]([O-])c(N)c(C#N)[n+]2[O-] | 30 µM | > 10 |
| Nc1n[n+]([O-])c2ccccc2[n+]1[O-] [TIRAPAZAMINE] | 30 µM | 75 |
